# Source: PubChem (several laboratories)
# SR-BI DiI inh = inhibitors of SR-BI mediated HDL lipid uptake, primary screen, ldlA[mSR-BI] cells, fluorescence, single point | Scavenger receptor class B member 1 (Mus musculus), Q61009 | ldlA[mSR-BI] CHO cells, DiI-HDL uptake fluorescence, 3 h | inhibition, % at 12.5 µM | 320,000 tested, 0.96% active | AID 488896, 2010;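 active means mean replicate inhibition of at least 70% and a set share of replicates each scoring 70 or more; inconclusive means meets just one of the two criteria; inactive means fails both criteria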;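 further: 0% = median of neutral control wells and 100% = median of positive control wells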
# Target sequence (Q61009 whole entry, looked up): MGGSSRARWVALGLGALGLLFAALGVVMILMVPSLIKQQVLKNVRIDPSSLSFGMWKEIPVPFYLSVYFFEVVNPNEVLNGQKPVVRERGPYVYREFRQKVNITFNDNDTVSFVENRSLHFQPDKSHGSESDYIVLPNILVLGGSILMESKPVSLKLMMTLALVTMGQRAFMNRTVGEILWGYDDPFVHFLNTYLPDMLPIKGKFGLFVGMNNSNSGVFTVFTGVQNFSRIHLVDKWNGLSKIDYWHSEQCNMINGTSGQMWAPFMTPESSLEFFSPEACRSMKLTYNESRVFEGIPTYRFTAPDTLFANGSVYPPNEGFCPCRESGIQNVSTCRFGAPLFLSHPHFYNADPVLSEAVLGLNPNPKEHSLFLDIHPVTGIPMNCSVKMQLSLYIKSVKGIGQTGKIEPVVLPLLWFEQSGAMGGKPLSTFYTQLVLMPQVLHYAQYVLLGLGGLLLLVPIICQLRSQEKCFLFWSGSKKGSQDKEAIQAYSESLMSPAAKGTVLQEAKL
# SR-BI DiI-HDL act = activators of SR-BI mediated DiI-HDL uptake, primary screen, ldlA[mSR-BI] CHO cells, DiI fluorescence; 3 h; 100 = double the neutral-control signal; activation, % at 12.5 µM; 320,000 tested, 0.096% active; AID 504775, 2011;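 active means mean replicate activation of at least 60% and every replicate at or above 60%; inconclusive means mean or all-replicate condition met, but not both; inactive means mean below 60% and not all replicates reaching 60%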;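 further: 0% = median plate neutral-control signal and 100% = twice that signal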
#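 Material: SR-BI-overexpressing, LDLR-lacking CHO cells; schedule: compound exposure 3 h, 37 °C; reagent: DiI-labelled HDL at 10 µg/mL final; technique: bottom-read fluorescence, 550/595 nm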
# Xi reactivation = activators of inactive X chromosome reactivation, primary screen, imaging, XiGFP fibroblasts, GFP high-content imaging, set 2; XiGFP mouse fibroblasts, % GFP-positive cells imaging, 3 d; cells co-treated with 5-aza-dC sensitizer; scaled so ellipticine positive control = 100%; activation, % at 7.58 µM; 360,000 tested, 0.055% active; AID 743238, 2013;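 active means mean normalized replicate activation at least 10% and every replicate at or above 10%; inconclusive means only one of the two criteria met; inactive means mean below 10% and not all replicates reach 10%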;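 further: 0% = median of on-plate neutral control wells and 100% = ellipticine 6 µM median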
#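 System: 68-5-11 XiGFP fibroblast line; Timing: 3 days compound exposure; Compound dosing: one concentration, pinned; Benchmarks: positive control ellipticine, 6 µM final; Buffer or medium: DMEM containing 5-aza-dC.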
# NSD2 HMT inh = NSD2 histone methyltransferase inhibitors, primary screen, biochemical, AlphaScreen, single concentration, set 2; NSD2 peptide methylation, 120 min; inhibition, % at 12.5 µM; 310,000 tested, 0.54% active; in the data active means inhibition above about 50%
# sPLA2-III inh = human group III sPLA2 inhibitors, primary screen, biochemical, QFRET, BODIPY PC-A2 liposome substrate; Group 3 secretory phospholipase A2 (Homo sapiens), Q9NZ20; QFRET BODIPY PC-A2 liposome hydrolysis, fluorescence; inhibition, % at 12.2 µM; 370,000 tested, 0.56% active; AID 743126, 2013;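 active means inhibition above mean plus 3 SD of compounds lying within the high and low control bounds, cut at about 19% in these data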;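 further: 0% = median of test compound wells and 100% = no enzyme DMSO wells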
# ARNT TACC3 PPI = disruptors of ARNT/TACC3 protein interaction, primary screen, biochemical, AlphaScreen, single concentration; AlphaScreen His-ARNT PAS-B/GST-TACC3 binding, luminescence; TACC3 fragment carries E629A point mutation; inhibition, % at 9.99 µM; 390,000 tested, 0.66% active; AID 623870, 2012;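 active means mean inhibition of replicates at least 50% and at least half of replicates each reaching 50%; inconclusive means half or more replicates reach 50% but mean below 50%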;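 further: 0% = complete ARNT plus TACC3 wells and 100% = ARNT alone without TACC3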
# DiI quench = counter-screen for SR-BI lipid transfer inhibitors: DiI fluorescence quenchers | shares compounds with SR-BI DiI inh | cell-free DiI-HDL fluorescence quenching, 30 min | AC50, µM (series often up to 35 µM), inactives show at the highest dose activity change, negative = quenching | 470 tested, 20% active;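 active means quenching, a falling signal, with AC50 below a set limit tied to the top valid dose, actives reach about 32 µM in these data; inconclusive means no clear call, values can overlap the other calls; inactive means rising signal, and the rest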
# Numbers without * were called inactive; ? = inconclusive; nt = not tested or not shown. Only some compounds are listed: those with a hit (about 2% of all), similar ones and a draw of the others.
SMILES,SR-BI DiI inh,SR-BI DiI-HDL act,Xi reactivation,NSD2 HMT inh,sPLA2-III inh,ARNT TACC3 PPI,DiI quench
COC(=O)c1ccc(/C=C(\C#N)C(=O)NC(C)c2ccccc2)cc1 (configuration not stated),4,-4,0,4,-2,3,nt
Cc1ccc(NC(=O)C(NCc2ccccn2)c2ccccc2)cc1 (configuration not stated),-8,8,0,-5,8,23,nt
C[C@@H]1CN([C@H](C)CO)C(=O)Cc2cc(NC(=O)CCCCCC(=O)Nc3ccccc3N)ccc2O[C@@H]1CN(C)S(C)(=O)=O,nt,nt,0,nt,nt,29,nt
Cc1[nH]oc(=O)c1N=Nc1ccc2[nH]c(=O)[nH]c2c1,-10,10,0,nt,11,-5,nt
Cn1c(Cc2ccccc2)nnc1SCC(=O)Nc1ccc2c(c1)OCCO2,-20,20,nt,0,nt,19,nt
Cc1nn(-c2cccc(Cl)c2)c2c1C(c1cccnc1)C(C#N)=C(N)O2 (configuration not stated),12,-12,nt,0,-7,8,nt
COC(=O)[C@@]12CCCCN1[C@H](c1ccc(-c3ccccc3)cc1)[C@@H]1C(=O)N(C)C(=O)[C@@H]12,-6,6,0,nt,-5,-12,nt
COc1ccc([C@H]2/C=C\CN(S(=O)(=O)c3cccc4cccnc34)[C@@H](C)C(=O)N2Cc2ccc(F)cc2)cc1,6,-6,0,nt,-5,-2,-3%
CC(=O)Nc1ccc2c3c(cccc13)C(=O)N(c1ccccc1)C2=O,-3,3,0,-2,-2,-12,nt
COC(=O)/C=C/c1ccc2c(c1)S(=O)(=O)N(c1cccc(OC)c1)[C@H]2CC(=O)OC,87*,-87,0,nt,-8,12,-5%
COc1ccc(N(CC(=O)NC2CCCC2)C(=O)Cn2nnc(-c3ccc(C)cc3)n2)cc1,8,-8,nt,0,-19,2,-3%
CCCCc1nnc(NC(=O)c2ccc(OCc3c(C)noc3C)cc2)s1,75*,-75,0,13,4,0,3%
CC(=O)Oc1ccccc1/C=C/c1nc2ccccc2c(=O)o1,2,-2,0,nt,-10,0,nt
C[C@@H]1CN([C@@H](C)CO)C(=O)c2cc(C#CCC3CCCC3)cnc2O[C@H]1CN(C)C(=O)CN(C)C,nt,nt,-1,nt,nt,-3,nt
CC1CCCN(C(=O)NC2CC(=O)N(c3ccc4c(c3)OCCO4)C2)C1 (configuration not stated),-23,23,0,-1,3,-3,nt
CCC(=O)Nc1ccc(Cl)c(NC(=O)c2cccc(OC)c2)c1,80*,-80,0,-3,-2,nt,2%
COc1cccc(Nc2nc(C(N)CC(C)C)cs2)n1 (configuration not stated),nt,nt,0,8,-1,nt,nt
C/C(=N\NC(=O)c1nnn(-c2nonc2N)c1CN(C)c1ccccc1)c1ccc(O)cc1,-8,8,0,2,-3,6,nt
Cc1ccccc1NC(=O)CSc1nnc(-c2ccco2)c(-c2ccco2)n1,-3,3,nt,nt,nt,4,nt
Cc1cc(C(=O)COC(=O)c2ccc(Cl)c(S(N)(=O)=O)c2)c(C)n1C1CC1,75*,-75,0,7,4,5,2%
CCCOc1ccc(CN2CCOCC2)cc1OC,-36,36,0,-1,-1,-6,nt
Cc1ccccc1NC(=O)C(NS(=O)(=O)c1ccc2c(c1)c(=O)n(C)c(=O)n2C)c1ccccc1 (configuration not stated),8,-8,0,nt,-2,-20,nt
COC(=O)COc1ccc2cc(-c3ccccc3)c(=O)oc2c1,-1,1,0,-1,1,-1,nt
CCOc1ccc(NC(=O)CN2CCN(CC(=O)Nc3cc(OC)cc(OC)c3)CC2)cc1,81*,-81,nt,2,-23,-6,-1%
Cc1cccc(NC(=O)CN2CCN(CC(=O)Nc3ccc(-c4ccccc4)cc3)CC2)c1C,nt,nt,0,1,-9,5,nt
SMILES,SR-BI DiI inh,SR-BI DiI-HDL act,Xi reactivation,NSD2 HMT inh,sPLA2-III inh,ARNT TACC3 PPI,DiI quench
COc1ccc(OC)c(NC(=O)CCC(=O)N(Cc2ccc(OC)c(OC)c2)c2nccs2)c1,?,-73,0,3,-3,-2,-10%
CC(C)[C@H](N)C(=O)N[C@H](C(=O)N1CCC2CCN(Cc3ccccc3)CC21)C(C)C (some centres not stated),nt,nt,0,nt,-3,nt,nt
CCCCn1c(SCC(=O)c2ccc(O)c(O)c2)nc2ccsc2c1=O,5,-5,nt,36,nt,-4,nt
O=C(CCCN1C(=O)/C(=C\c2cccs2)SC1=S)Nc1cccc(C(=O)O)c1,-1,1,0,14,0,-13,nt
CCOc1ccccc1CNC(=O)C1CCN(C(=O)c2sccc2-n2cccc2)CC1,70,-70,nt,1,-2,-2,-4%
CCCC(=O)Nc1ccc2c(c1)C(=O)N(C)C[C@@H](OC)[C@H](C)CN(C(=O)c1cccnc1)[C@H](C)CO2,nt,nt,0,nt,nt,4,nt
CNC(=S)N(Cc1ccccc1)Cc1cccnc1,-18,18,1,0,-3,-2,nt
CCN(CC)C(=O)c1cccc(NC(=O)c2cc(C3CC3)nc3c2cnn3C(C)C)c1,78*,-78,0,-1,-5,-1,6%
